Measurements as given in PubChem BioAssay AID623898 (Johns Hopkins Ion Channel Center, 2012).
Several values for one entry are separate records, joined by “and”; a condition that tells them apart may be missing. Equal values may be shown once. Activity calls are given as the source filed them.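 How the source made its calls: active means over 50% block of current through the KCNK9 TASK-3 potassium channel at 10 µM compound; inactive means the rest.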

Target: Potassium channel subfamily K member 9 (Homo sapiens) (UniProt Q9NPC2)
Sequence (Q9NPC2 whole entry, looked up): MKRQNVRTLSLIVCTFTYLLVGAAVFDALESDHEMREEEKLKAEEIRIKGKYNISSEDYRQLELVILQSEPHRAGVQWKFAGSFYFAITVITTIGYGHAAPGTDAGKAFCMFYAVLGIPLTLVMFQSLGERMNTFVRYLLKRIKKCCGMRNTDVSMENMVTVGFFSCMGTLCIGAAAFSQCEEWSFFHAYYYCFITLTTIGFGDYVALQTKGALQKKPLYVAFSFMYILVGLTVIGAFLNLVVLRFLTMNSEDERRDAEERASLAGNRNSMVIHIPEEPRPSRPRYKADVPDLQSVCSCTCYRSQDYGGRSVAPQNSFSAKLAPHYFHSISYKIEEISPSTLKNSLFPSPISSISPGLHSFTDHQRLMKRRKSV
Assay: KCNK9 current inhibition by patch clamp, SAR follow-up, cell-based, automated electrophysiology, HEK293 (AID 623898)
Conditions: HEK293 KCNK9, QPatch automated patch clamp current
Method in brief: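 material = HEK293 cells with tetracycline-inducible stable human KCNK9 expression | medium = 140 mM potassium external buffer, pH 7.40 | doses = cumulative compound concentration series on each cell | times = 5 min compound exposure per concentration | technique = automated whole-cell voltage clamp, current at -30 mV | read-out basis = per-cell IC50, Hill slope fixed at 1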

SMILES | IC50 | outcome
CCOc1ccccc1NC(=O)c1cccc(NC(=O)c2ccccc2C(F)(F)F)c1 | 0.52 µM | –
Cc1cccc(C(=O)Nc2cccc(NC(=O)c3ccccc3OC(F)(F)F)c2)c1 | 0.99 µM | –
CCOc1ccccc1NC(=O)c1cccc(NC(=O)CC2CCCCC2)c1 | 4.73 µM | –
CCOc1ccccc1NC(=O)c1cccc(NC(=O)CC2CCCC2)c1 | 3.9 µM | –
O=C(Nc1cccc(NC(=O)c2ccccc2C(F)(F)F)c1)c1ccccc1 | 0.85 µM | –
C[C@@H](C1CCCCC1)n1c(-c2ccco2)n[nH]c1=S | 6.66 µM | –
C[C@@H]([C@@H]1CC2CC[C@H]1C2)n1c(-c2ccco2)n[nH]c1=S | 0.41 µM | –
COc1ccc(-c2n[nH]c(=S)n2C(C)C2CC3CCC2C3)cc1 (centres undefined) | 0.33 µM | –
CCOc1ccccc1NC(=O)c1cccc(NC(=O)c2ccccc2OC(F)(F)F)c1 | 1.49 µM | –
Cc1ccccc1-c1n[nH]c(=S)n1C(C)C1CC2CCC1C2 (centres undefined) | 0.96 µM | –
CC(C1CC2CCC1C2)n1c(-c2ccsc2)n[nH]c1=S (centres undefined) | 0.62 µM | –
CCOc1ccccc1C(=O)Nc1cccc(NC(=O)C2CCCC2)c1 | 0.49 µM | –
O=C(Nc1cccc(NC(=O)C2CCCCC2)c1)c1ccccc1 | 8.1 µM | –
COc1ccccc1C(=O)Nc1cccc(NC(=O)c2ccccc2OC(F)(F)F)c1 | 0.6 µM | –
Cc1cccc(C(=O)Nc2cccc(NC(=O)c3ccccc3C)c2)c1 | 0.48 µM | –
C[C@H](C1CCCCC1)n1c(-c2ccsc2)n[nH]c1=S | 0.68 µM | –
CCOc1ccccc1NC(=O)c1cccc(NC(=O)c2cccc(C)c2)c1 | 2.38 µM | –
CC(C1CC2CCC1C2)n1c(-c2ccco2)n[nH]c1=S (centres undefined) | 0.25 µM and 0.23 µM | –
CC(C1CC2CCC1C2)n1c(-c2ccccc2Cl)n[nH]c1=S (centres undefined) | 0.95 µM | –
CCOc1ccccc1NC(=O)c1cccc(NC(=O)C2CCCCC2)c1 | 1.11 µM | –
Cc1cccc(C(=O)Nc2cccc(NC(=O)c3ccco3)c2)c1 | 0.95 µM | –
COc1ccccc1-c1n[nH]c(=S)n1C(C)C1CC2CCC1C2 (centres undefined) | 1.04 µM | –
CC(CC1CC2CCC1C2)n1c(-c2ccco2)n[nH]c1=S (centres undefined) | 0.59 µM | –
CC(C1CC2CCC1C2)n1c(-c2ccccc2F)n[nH]c1=S (centres undefined) | 0.25 µM | –
COc1ccccc1NC(=O)c1cccc(NC(=O)c2ccccc2)c1 | 8.48 µM | –
CC(C)n1c(-c2ccco2)n[nH]c1=S | – | inactive
C[C@@H]([C@@H]1CC2CC[C@H]1C2)n1c(-c2ccsc2)n[nH]c1=S | 0.41 µM and 0.68 µM | –

SMILES | IC50 | outcome
CC(C1CC2CCC1C2)n1c(-c2cccc(Cl)c2)n[nH]c1=S (centres undefined) | 0.96 µM | –
CC(C1CC2CCC1C2)n1c(-c2ccccc2)n[nH]c1=S (centres undefined) | 1.24 µM | –
CCOc1ccccc1NC(=O)c1cccc(NC(=O)c2ccccc2)c1 | 2.14 µM | –
C[C@H](C1CCCCC1)n1c(-c2ccco2)n[nH]c1=S | 0.51 µM | –
Cc1ccc(C(=O)Nc2cccc(NC(=O)c3ccccc3)c2)cc1 | – | inactive
CCOc1ccccc1NC(=O)c1cccc(NC(=O)c2cccc(C(F)(F)F)c2)c1 | 2.1 µM | –
Cc1ccccc1C(=O)Nc1cccc(NC(=O)c2ccccc2)c1 | 0.27 µM | –
CC(C1CC2CCC1C2)n1c(-c2ccco2)nn(CCc2ccncc2)c1=S (centres undefined) | 0.49 µM | –
O=C(Nc1cccc(NC(=O)c2ccc(C(F)(F)F)cc2)c1)c1ccccc1 | – | inactive
COc1ccccc1C(=O)Nc1cccc(NC(=O)c2ccccc2C(C)C)c1 | 0.67 µM | –
COc1ccccc1C(=O)Nc1cccc(NC(=O)c2ccccc2OC)c1 | 0.71 µM | –
COc1cccc(-c2n[nH]c(=S)n2C(C)C2CC3CCC2C3)c1 (centres undefined) | 0.28 µM | –
CCOc1ccccc1C(=O)Nc1cccc(NC(=O)c2ccccc2C(F)(F)F)c1 | 0.25 µM | –
C[C@H]([C@@H]1CC2CC[C@H]1C2)n1c(-c2ccsc2)n[nH]c1=S | – | inactive
Cc1cccc(C(=O)Nc2cccc(NC(=O)c3ccccc3OCC(C)C)c2)c1 | 2.52 µM | –
S=c1[nH]nc(-c2ccco2)n1CC1CCCCC1 | 3.78 µM | –
O=C(Nc1cccc(NC(=O)c2ccccn2)c1)c1ccccc1 | 6.1 µM | –
COc1ccc(CCSc2nnc(-c3ccco3)n2C(C)C2CC3CCC2C3)cc1OC (centres undefined) | 5.48 µM | –
COc1cccc(C(=O)Nc2cccc(NC(=O)c3ccccc3)c2)c1 | 0.42 µM | –
CCOc1ccccc1C(=O)Nc1cccc(NC(=O)c2ccccc2OC)c1 | 0.18 µM | –
Cc1cccc(-c2n[nH]c(=S)n2C(C)C2CC3CCC2C3)c1 (centres undefined) | 0.76 µM | –
COc1ccccc1NC(=O)c1cccc(NC(=O)C2CCCC2)c1 | 3.16 µM | –
CC(C1CC2CCC1C2)n1c(-c2cccc(N(C)C)c2)n[nH]c1=S (centres undefined) | 1.72 µM | –
CCOc1ccccc1C(=O)Nc1cccc(NC(=O)c2cccc(C)c2)c1 | 0.38 µM | –
COc1ccccc1C(=O)Nc1cccc(NC(=O)c2cccc(C)c2)c1 | 1.49 µM | –
CC(C1CC2CCC1C2)n1c(-c2ccoc2)n[nH]c1=S (centres undefined) | 0.94 µM | –
Cc1cccc(C(=O)Nc2cccc(NC(=O)c3cccc(C)c3)c2)c1 | 2.24 µM | –
